Screens from PubChem BioAssay.
GASC-1 inh: blocks human GASC-1 demethylase activity | Q9H3R0 | hit rate 0.069% among 330,000 | GST-JMJD2C(1-420) H3K9me3 demethylation, DELFIA europium | AID 2099 | inhibition, % at 2.35 µM;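 active means more than half of a compound's replicate wells show inhibition beyond 50%, single wells judged on their own value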;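 further: signal counts dimethyl H3K9 product captured on neutravidin plate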
Target sequence (Q9H3R0 1-420 limits assumed): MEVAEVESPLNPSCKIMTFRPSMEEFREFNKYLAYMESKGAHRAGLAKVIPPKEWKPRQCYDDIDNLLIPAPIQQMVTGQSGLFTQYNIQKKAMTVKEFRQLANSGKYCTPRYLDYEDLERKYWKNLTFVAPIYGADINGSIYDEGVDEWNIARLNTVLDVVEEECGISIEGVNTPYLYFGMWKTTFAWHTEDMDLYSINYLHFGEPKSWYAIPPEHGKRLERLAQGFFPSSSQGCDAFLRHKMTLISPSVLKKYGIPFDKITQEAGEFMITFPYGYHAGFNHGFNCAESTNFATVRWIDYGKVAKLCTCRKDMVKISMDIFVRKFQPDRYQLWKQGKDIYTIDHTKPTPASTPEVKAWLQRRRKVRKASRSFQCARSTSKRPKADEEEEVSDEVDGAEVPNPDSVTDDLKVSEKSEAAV
A3A deaminase: human APOBEC3A DNA deaminase inhibition; P31941; recombinant A3A, FAM/TAMRA ssDNA deamination fluorescence; inhibition, % at 20 µM; hit rate 0.41% among 330,000; AID 493011;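 active means at least 40% inhibition at 20 µM here, with at most 30% in a related deaminase screen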
Target sequence (P31941 whole entry, looked up): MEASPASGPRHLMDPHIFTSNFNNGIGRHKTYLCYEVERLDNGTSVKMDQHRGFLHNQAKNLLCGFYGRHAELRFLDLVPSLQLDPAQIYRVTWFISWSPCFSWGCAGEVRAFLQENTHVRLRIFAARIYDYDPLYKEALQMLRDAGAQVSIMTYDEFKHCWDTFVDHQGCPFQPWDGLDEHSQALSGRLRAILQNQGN
UCH37 inh: blocks the human deubiquitinase UCH37 | AID 588478 | purified proteasome/UCH37, Ub-AMC cleavage fluorescence | hit rate 0.33% among 330,000 | Q9Y5K5 | inhibition, % (no concentration beside the values);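 active means mean inhibition over replicate wells above about 20%, limit read from the data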
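assay system = human UCH37 enzyme supplied as purified proteasome complex | amount = proteasome at 0.15 nM in the dispensed enzyme solution | schedule = 30 min compound-proteasome preincubation then 25 min substrate reaction, room temperature | measured by = fluorescence, ex 355 nm, em 460 nm | benchmarks = no-proteasome wells (full inhibition) and compound-free wells (no inhibition)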
A3G deaminase: blocks human APOBEC3G single-stranded DNA deamination; Q9HC16; recombinant A3G, ssDNA deamination FAM/TAMRA fluorescence; inhibition, % at 20 µM; hit rate 0.28% among 330,000;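 active means inhibition of at least 40% at 20 µM, with no more than 30% in the related APOBEC3A deaminase screen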
Numbers stand for hits; i = inactive; nt = not tested or not shown. A selection: hits, their analogues and other compounds. The true share with any hit is near 0.97%.

SMILES | GASC-1 inh | A3A deaminase | UCH37 inh | A3G deaminase
CCOC(=O)/C(C#N)=C/Nc1ccccc1NS(=O)(=O)c1cccc(C(C)=O)c1 | i | i | 26.2 | i
CN1CCc2cc3c(c4c2[C@H]1[C@H](O)c1ccccc1-4)OCO3 | i | i | i | i
Cc1ccc(N=C2C(=S)N(c3ccc(C)cc3)C(=N)N2N=Cc2ccc(Cl)cc2)cc1 | nt | nt | i | nt
O=C(COC(=O)c1ccc([N+](=O)[O-])s1)Nc1ccc(Cl)cn1 | i | i | i | i
CN1C(=O)/C(=C2/C=Cc3ccccc3N2CCCS(=O)(=O)O)SC1=S | i | i | 24 | i
O=C(CSCc1ccccc1)N/N=C/c1ccc(OCC(=O)N2CCCCC2)cc1 | i | nt | nt | nt
O=C(O)CCCN1C(=O)/C(=C/C=C/c2ccco2)SC1=S | i | i | 20 | i
CC(=NNc1ccc2nncn2n1)c1ccc(Br)s1 | nt | nt | i | nt
O=C(CNCC(=O)Nc1ccc(F)c(F)c1F)Nc1ccc(F)c(F)c1F | i | i | i | i
CCOC(=O)c1c(C)[nH]c(N=Nc2cc(C(=O)O)cc(C(=O)O)c2)c1C | i | i | 24.0 | i
C(=NN1CCN(Cc2cccc3ccccc23)CC1)c1cccs1 | nt | nt | i | nt
CCOc1cc(C=NNC(=O)Cc2ccccc2)ccc1OCC(=O)Nc1ccc(C)c(C)c1 | nt | nt | i | nt
Cc1cccc(Cc2c(C)[nH]c(=O)c(C#N)c2C)c1 | i | i | i | i
Cn1c(=O)c2c(nc(NCC3CCCO3)n2Cc2ccccc2)n(C)c1=O (stereo not given) | i | i | 26 | i
O=C(Nc1nccs1)c1ccc(N2C(=O)[C@@H]3[C@H](C2=O)[C@H]2C=C[C@@H]3C2)cc1 | i | i | i | i
Cc1nc2ccccc2c(=O)[nH]1 | i | i | i | i
O=C(CNc1n[nH]c(=O)[nH]c1=O)NN=Cc1cccnc1 | nt | nt | i | nt
O=[N+]([O-])/C=C/c1cn(Cc2ccc(Cl)cc2)c2ccccc12 | i | i | 20.4 | i
Cc1cccc2cc(C#N)c(SCCN3CCCCC3)nc12 | 102.3 | i | i | i
CC(C)(C)[C@@H]1CCC(=O)N(CC[C@H](N=[N+]=[N-])c2ccccc2)CC1 | i | i | 28 | i
O=C(COC(=O)c1ccc([N+](=O)[O-])s1)NC(c1ccccc1)c1ccccc1 | i | i | i | i
CCO/C(=C/c1sc2ccc(OC)cc2[n+]1CCCS(=O)(=O)[O-])CC | i | i | 21 | i
O=C(O)c1cccc(NN=Cc2ccc(OC(F)(F)F)cc2)c1 | nt | nt | i | nt
CC1=C(N2CCCCC2)CCC1=O | i | i | 33 | i
Cc1cc(C(=O)NN=Cc2ccccc2Br)no1 | nt | nt | i | nt
SMILES | GASC-1 inh | A3A deaminase | UCH37 inh | A3G deaminase
Cc1sc2nc(CN3CCOCC3)nc(NS(=O)(=O)c3cc(Cl)ccc3Cl)c2c1C | 56 | i | i | i
COc1ccc(C(=O)/C=C2\Sc3ccccc3N2C)cc1 | i | i | i | i
Cn1cc(C=NNc2ccccc2)c2ccccc21 | nt | nt | i | nt
CN(N=Cc1ccc2c(c1)OCO2)c1ccccc1 | nt | nt | i | nt
O=C(O)C(Cc1ccccc1)N1C(=O)/C(=C/C=C/c2ccco2)SC1=S (stereo not given) | i | nt | 24 | nt
COC(=O)c1cccc(NC(=O)COc2cccc([N+](=O)[O-])c2)c1 | i | i | 32.5 | i
Cc1cccc(C=NNC(=O)c2ccc(NC(=O)c3ccccc3Cl)cc2)n1 | nt | nt | i | nt
CC(=O)Oc1ccccc1/C=C/c1ccc2ccccc2[n+]1C | i | i | i | i
O=C(CSc1ccc(-c2ccccc2)nn1)c1ccccc1 | i | i | i | i
CC(=NNC(=O)c1ccc(NS(=O)(=O)c2cccs2)cc1)c1ccc(C(C)(C)C)cc1 | nt | nt | i | nt
COc1cc(C=NNc2ccc(S(=O)(=O)Nc3ccccc3C(=O)O)cc2[N+](=O)[O-])ccc1O | i | i | 22 | i
CC(C)(C)OC(=O)NN=Cc1c[nH]c2ccccc12 | nt | nt | i | nt
COc1ccccc1OCC(=O)NN=C1C=C(C)CC1 | nt | nt | i | nt
N=C1/C(=C/c2ccc(-c3cccc(C(=O)O)c3)o2)C(=O)N=C2SC(CC(=O)N3CCOCC3)=NN12 | i | i | 24 | i
COc1ccccc1-[n+]1c(C)cc(/C=C2\Sc3ccccc3N2C)cc1C | i | i | 20.4 | i
O=C(CCN1CCOCC1)N1CCc2c([nH]c3ccccc23)C1c1cccc(Cl)c1 (stereo not given) | i | i | 23 | i
CC(CC(=O)NCC(C)C)=NNC(=O)COc1cc(C)c(Br)cc1Br | nt | nt | i | nt
COc1ccccc1C1=Nn2c(COc3ccccc3)nnc2SC1 | i | i | i | 51
CC(C)(C)OC(=O)NN=Cc1ccc(N2CCOCC2)s1 | nt | nt | i | nt
CC(Cn1nc([N+](=O)[O-])cc1C)=NNC(=O)COc1ccc(Cl)cc1Cl | nt | nt | i | nt
Cc1cc[n+](CC(=O)c2ccc3c(c2)OCCO3)cc1 | i | i | 24 | i
O=C(CCNC(=O)c1ccccc1Cl)Nc1ccc(Br)c(C(F)(F)F)c1 | i | i | 24 | i
O=Cc1cc(N=Nc2ccc(S(=O)(=O)O)cc2)ccc1O | i | i | 21 | i
O=C(O)CC(C(=O)O)N1C(=O)/C(=C/C=C/c2ccco2)SC1=S (stereo not given) | i | i | 21 | i
COc1ccc(NC(=S)NCc2ccc(S(N)(=O)=O)cc2)cc1OC | 56 | i | i | i
SMILES | GASC-1 inh | A3A deaminase | UCH37 inh | A3G deaminase
Cc1cc(C(F)(F)F)nn1CC(=O)N(C)C1CCCCC1 | i | i | 32 | i
CCN1/C(=C/C(=O)c2ccco2)Sc2ccccc21 | i | i | i | i
CCc1ccc(C=NNC(=O)c2nnn(-c3nonc3N)c2CN2CCc3ccccc32)cc1 | nt | nt | i | nt
O=C(NCc1ccco1)C1CC(c2ccc(C(F)(F)F)cc2)=NO1 (stereo not given) | i | i | 27 | i
C=C1CCC[C@]2(C)C[C@H]3OC(=O)C(CNCCN(C)C)[C@H]3CC12 (stereo not given in full) | i | i | i | i
COc1ccc(N2C(=O)/C(=C/N(C)C)NC2=S)cc1 | i | i | 23 | i
CCCCn1c(=O)[nH]c(=O)c2c1nc(-c1cc(Cl)c(OC)c(OC)c1)n2C | 52 | i | i | i
O=[N+]([O-])c1ccc2c(c1)N([O-])C1(CCCCC1)[N+]2=O | nt | nt | 51.5 | nt
Cn1c(=O)[nH]c(=O)c2c1nc(N1CCCCCC1)n2Cc1cccc2ccccc12 | i | i | 32.4 | i
O=C(NN=Cc1sc(N2CCOCC2)nc1-c1ccccc1)c1ccccc1Cl | nt | nt | i | nt
O=C(NC1CC1)C1=C[C@@H](C2CC2)C[C@@H](OCCCCO)O1 | i | i | 23.4 | i
O=C(NCCCN1CCCCCC1)c1ccc2c(c1)NC(=O)C(N1CCOCC1)S2 (stereo not given) | i | i | 22 | i
O=C(O)c1ccc(NN=C2CCCc3ccccc32)cc1 | nt | nt | 22.2 | nt
Oc1ccc2ccccc2c1C=Nn1cnnc1 | nt | nt | i | nt
